Among the data in ChEMBL document CHEMBL4610084, “Antibacterial and ATP Synthesis Modulating Compounds from Salvia tingitana” (2020) are MIC values, retold here.

Type in all cases: functional
Assay [1] deals with Staphylococcus aureus. The experiment in a line: Antibacterial activity against Methicillin-resistant Staphylococcus aureus MB18 after 24 hrs by microdilution assay. The conditions noted are these: MB18, 24 h. In a few lines:
(§1)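 Broth microdilution MIC, run as in an earlier cited report. Strains are clinical isolates identified by standard methods and MALDI-TOF; E. faecalis MB19 and MB51 are Ligurian seawater isolates. Highest concentration tested was 128 μg/mL. MICs are given in μg/mL and μM, with oxacillin and vancomycin as reference antibiotics.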
In general terms: Broth dilution looks for growth in wells or tubes with falling amounts of substance.

Assay [2] relates to Staphylococcus aureus. The experiment in a line: Antibacterial activity against Methicillin-resistant Staphylococcus aureus MB188 after 24 hrs by microdilution assay. The conditions noted are these: MB188, 24 h. In a few lines: as §1
In assay [3] the test system is Staphylococcus epidermidis. Nature of the assay: Antibacterial activity against Methicillin-resistant Staphylococcus epidermidis MB165 after 24 hrs by microdilution assay. The conditions noted are these: MB165, 24 h. In a few lines: as §1
Assay [4] concerns Staphylococcus epidermidis. Nature of the assay: Antibacterial activity against Methicillin-resistant Staphylococcus epidermidis MB169 after 24 hrs by microdilution assay. The conditions noted are these: MB169, 24 h. In a few lines: as §1
Assay [5] relates to Staphylococcus saprophyticus. The experiment in a line: Antibacterial activity against Staphylococcus saprophyticus MB41 after 24 hrs by microdilution assay. The conditions noted are these: MB41, 24 h. In a few lines:
(§2)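 Broth microdilution MIC against clinical or seawater-isolated strains (identified by standard procedures and MALDI-TOF), with compound solutions and testing as in earlier work. MIC reported in μg/mL and μM.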

In a further assay the test system is Staphylococcus capitis. The experiment in a line: Antibacterial activity against Methicillin-resistant Staphylococcus capitis MB71 after 24 hrs by microdilution assay. The note with it: MB71, 24 h. In a few lines:
as §1

For another assay, the system named is Staphylococcus warneri. The experiment in a line: Antibacterial activity against Methicillin-resistant Staphylococcus warneri MB74 after 24 hrs by microdilution assay. The note with it: MB74, 24 h. In a few lines: as §1
A further assay concerns Staphylococcus simulans. The experiment in a line: Antibacterial activity against Staphylococcus simulans MB94 after 24 hrs by microdilution assay. The note with it: MB94, 24 h. In a few lines:
as §2

Assay [6] has as its system Staphylococcus lugdunensis. The experiment in a line: Antibacterial activity against Staphylococcus lugdunensis MB96 after 24 hrs by microdilution assay. The conditions noted are these: MB96, 24 h. In a few lines:
as §2

The test system of assay [7] is Staphylococcus haemolyticus. Nature of the assay: Antibacterial activity against Methicillin-resistant Staphylococcus haemolyticus MB115 after 24 hrs by microdilution assay. The conditions noted are these: MB115, 24 h. In a few lines:
as §1

Another assay deals with Staphylococcus hominis. The experiment in a line: Antibacterial activity against Methicillin-resistant Staphylococcus hominis MB124 after 24 hrs by microdilution assay. The conditions noted are these: MB124, 24 h. In a few lines: as §1
For assay [8], the system named is Enterococcus faecalis. The experiment in a line: Antibacterial activity against Vancomycin resistant Enterococcus faecalis MB1 after 24 hrs by microdilution assay. The note with it: MB1, 24 h. In a few lines: as §1
In assay [9] the test system is Enterococcus faecalis. The experiment in a line: Antibacterial activity against Vancomycin resistant Enterococcus faecalis MB19 after 24 hrs by microdilution assay. The conditions noted are these: MB19, 24 h. In a few lines: as §1
Assay [10] deals with Enterococcus faecalis. The experiment in a line: Antibacterial activity against Vancomycin resistant Enterococcus faecalis MB51 after 24 hrs by microdilution assay. The conditions noted are these: MB51, 24 h. In a few lines: as §1
Assay [11] deals with Enterococcus faecalis. The experiment in a line: Antibacterial activity against Enterococcus faecalis MB76 after 24 hrs by microdilution assay. The note with it: MB76, 24 h. In a few lines:
as §1

Assay [12] relates to Enterococcus faecium. The experiment in a line: Antibacterial activity against Enterococcus faecium MB2 after 24 hrs by microdilution assay. The note with it: MB2, 24 h. In a few lines: as §2
Assay [13] deals with Enterococcus faecium. The experiment in a line: Antibacterial activity against Enterococcus faecium MB3 after 24 hrs by microdilution assay. The note with it: MB3, 24 h. In a few lines: as §2
Assay [14] concerns Enterococcus faecium. The experiment in a line: Antibacterial activity against Enterococcus faecium MB152 after 24 hrs by microdilution assay. The conditions noted are these: MB152, 24 h. In a few lines: as §2
The next assay has as its system Enterococcus avium. Nature of the assay: Antibacterial activity against Enterococcus avium MB119 after 24 hrs by microdilution assay. The conditions noted are these: MB119, 24 h. In a few lines:
as §2

Assay [15] relates to Enterococcus casseliflavus. Nature of the assay: Antibacterial activity against Vancomycin resistant Enterococcus casseliflavus MB159 after 24 hrs by microdilution assay. The note with it: MB159, 24 h. In a few lines: as §1
Another assay has as its system Enterococcus durans. Nature of the assay: Antibacterial activity against Enterococcus durans MB113 after 24 hrs by microdilution assay. The conditions noted are these: MB113, 24 h. In a few lines:
as §2

The test system of a further assay is Enterococcus gallinarum. Nature of the assay: Antibacterial activity against Vancomycin resistant Enterococcus gallinarum MB111 after 24 hrs by microdilution assay. The note with it: MB111, 24 h. In a few lines: as §1

The structures appear in SMILES notation. In brackets after ≈: the same amount, converted by molar mass.

What is called MIC is the smallest concentration in the dilution series that meets the test's criterion for growth inhibition. Higher therefore signals a need for much substance. Take `COC(=O)[C@]1(C)CCC[C@@]2(C)[C@H]1CC[C@@](C)(O)[C@@H]2CC/C(C)=C/[C@H](O)[C@H]1OC(=O)C=C1C`: the MIC was 286 µM against Staphylococcus aureus [1]; greater than 128 µg/mL with Staphylococcus aureus [2]; greater than 128 µg/mL in assay [3]; 286 µM in assay [4]; 286 µM in assay [5]; 286 µM (≈ 128 µg/mL) in the assay on Staphylococcus capitis. Besides, the MIC against Staphylococcus warneri was 143 µM; against Staphylococcus simulans, greater than 128 µg/mL; in assay [6], 286 µM; in [7], greater than 128 µg/mL; against Staphylococcus hominis, 286 µM; with Enterococcus faecalis [8] it was 143 µM. Moreover, the MIC against Enterococcus faecalis [9] amounted to 143 µM (≈ 64.1 µg/mL); in the assay with Enterococcus faecalis [10], 286 µM (≈ 128 µg/mL); with Enterococcus faecalis [11], 143 µM (≈ 64.1 µg/mL); with Enterococcus faecium [12] it was 286 µM (≈ 128 µg/mL); with Enterococcus faecium [13], 143 µM (≈ 64.1 µg/mL); against Enterococcus faecium [14], 286 µM. Also, the MIC was 286 µM against Enterococcus avium, 143 µM (≈ 64.1 µg/mL) in assay [15], 286 µM against Enterococcus durans and 143 µM (≈ 64.1 µg/mL) in the assay with Enterococcus gallinarum.

As for `COC(=O)[C@]1(C)CCC[C@]2(C)[C@H]3CCC(C)(/C=C/c4occc4C)O[C@]3(C)CC[C@H]21` (stereo partly drawn), the MIC against Staphylococcus aureus [1] was 309 µM; in the assay with Staphylococcus aureus [2], greater than 128 µg/mL; in assay [3], 309 µM; in [4], 155 µM; in [5] it was 309 µM; in the assay on Staphylococcus capitis, 155 µM (≈ 64.3 µg/mL). Besides, the MIC against Staphylococcus warneri was 309 µM; in the assay on Staphylococcus simulans, greater than 128 µg/mL; in assay [6] it was greater than 128 µg/mL; in [7], greater than 128 µg/mL; with Staphylococcus hominis it was 309 µM; against Enterococcus faecalis [8], greater than 128 µg/mL. In addition, the MIC against Enterococcus faecalis [9] is 309 µM (≈ 128 µg/mL); with Enterococcus faecalis [10] it was 309 µM (≈ 128 µg/mL); against Enterococcus faecalis [11], 309 µM (≈ 128 µg/mL); with Enterococcus faecium [12], 309 µM (≈ 128 µg/mL); in the assay on Enterococcus faecium [13] it was 309 µM (≈ 128 µg/mL); in the assay on Enterococcus faecium [14], greater than 128 µg/mL. In addition, the MIC in the assay on Enterococcus avium is greater than 128 µg/mL; in [15], 309 µM (≈ 128 µg/mL); against Enterococcus durans, greater than 128 µg/mL; against Enterococcus gallinarum, 309 µM (≈ 128 µg/mL).

Regarding `COc1cc2oc(-c3ccc(O)cc3)cc(=O)c2c(O)c1OC` [CIRSIMARITIN], the MIC with Staphylococcus aureus [1] is greater than 128 µg/mL; in the assay with Staphylococcus aureus [2] it was greater than 128 µg/mL; in assay [3] it was greater than 128 µg/mL; in [4] it was greater than 128 µg/mL; in assay [5], greater than 128 µg/mL; in the assay with Staphylococcus capitis, 407 µM (≈ 128 µg/mL). Also, the MIC was greater than 128 µg/mL against Staphylococcus warneri; greater than 128 µg/mL against Staphylococcus simulans; 407 µM in assay [6]; greater than 128 µg/mL in assay [7]; greater than 128 µg/mL in the assay on Staphylococcus hominis; 204 µM against Enterococcus faecalis [8]. For the same compound, the MIC in the assay on Enterococcus faecalis [9] came out at 407 µM (≈ 128 µg/mL); in the assay on Enterococcus faecalis [10], 407 µM (≈ 128 µg/mL); in the assay on Enterococcus faecalis [11], 407 µM (≈ 128 µg/mL); against Enterococcus faecium [12], 407 µM (≈ 128 µg/mL); against Enterococcus faecium [13], 204 µM (≈ 64.1 µg/mL); against Enterococcus faecium [14], 407 µM. In addition, the MIC in the assay on Enterococcus avium is 204 µM; in assay [15], 407 µM (≈ 128 µg/mL); against Enterococcus durans, 407 µM; against Enterococcus gallinarum, 102 µM (≈ 32.1 µg/mL).

`COC1O[C@H]2C[C@@](C)(O)[C@H](CC/C(C)=C/[C@H](O)[C@H]3OC(=O)C=C3C)[C@@]3(C)CCC[C@]1(C)[C@H]23` (stereo partly drawn): the MIC was 286 µM against Staphylococcus aureus [1]; greater than 128 µg/mL with Staphylococcus aureus [2]; greater than 128 µg/mL in [3]; 286 µM in [4]; 286 µM in assay [5]; 286 µM (≈ 128 µg/mL) against Staphylococcus capitis. Besides, the MIC is greater than 128 µg/mL with Staphylococcus warneri; greater than 128 µg/mL in the assay with Staphylococcus simulans; greater than 128 µg/mL in assay [6]; greater than 128 µg/mL in assay [7]; 286 µM with Staphylococcus hominis; 143 µM with Enterococcus faecalis [8]. Moreover, the MIC was 286 µM (≈ 128 µg/mL) against Enterococcus faecalis [9]; 143 µM (≈ 64.1 µg/mL) in the assay on Enterococcus faecalis [10]; 143 µM (≈ 64.1 µg/mL) in the assay with Enterococcus faecalis [11]; 286 µM (≈ 128 µg/mL) in the assay with Enterococcus faecium [12]; 143 µM (≈ 64.1 µg/mL) against Enterococcus faecium [13]; 286 µM against Enterococcus faecium [14]. For the same compound, the MIC in the assay with Enterococcus avium is 143 µM; in assay [15] it was 286 µM (≈ 128 µg/mL); with Enterococcus durans it was greater than 128 µg/mL; in the assay with Enterococcus gallinarum, 143 µM (≈ 64.1 µg/mL).
